Data as given in paper PMC11865470 (Communications Biology, 2025).
Each block holds one molecule with its values, some of them ahead of it.

Legend:
Assay type in all cases: cell-based
Otop1 channels = Otop1 channels (Mus musculus, UniProt Q80VM9); experiment: patch-clamp, pH 8.5-evoked Otop1 currents with preincubated HIMOP; conditions: 10 μM, preincubated at pH 7.4 for 2 min; 0 mV
In short: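 Mouse Otop1 was expressed with EGFP in PAC-knockout HEK293T cells and whole-cell recorded with Cs-aspartate pipette solution (pH 7.3). Test compound was preincubated with cells at pH 7.4 (NMDG-Cl bath, 10 mM HEPES) for 2 min, then pH 8.5 stimulus applied (NMDG-Cl bath, 10 mM Tris).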

[1] = molecular target: T1, mouse Otop1 (mOtop1) channels (Mus musculus, UniProt Q80VM9); experiment: activation time constant; conditions: 10 μM; before or concurrently with pH 5.5 stimulus
T1 sequence (Q80VM9 1-600): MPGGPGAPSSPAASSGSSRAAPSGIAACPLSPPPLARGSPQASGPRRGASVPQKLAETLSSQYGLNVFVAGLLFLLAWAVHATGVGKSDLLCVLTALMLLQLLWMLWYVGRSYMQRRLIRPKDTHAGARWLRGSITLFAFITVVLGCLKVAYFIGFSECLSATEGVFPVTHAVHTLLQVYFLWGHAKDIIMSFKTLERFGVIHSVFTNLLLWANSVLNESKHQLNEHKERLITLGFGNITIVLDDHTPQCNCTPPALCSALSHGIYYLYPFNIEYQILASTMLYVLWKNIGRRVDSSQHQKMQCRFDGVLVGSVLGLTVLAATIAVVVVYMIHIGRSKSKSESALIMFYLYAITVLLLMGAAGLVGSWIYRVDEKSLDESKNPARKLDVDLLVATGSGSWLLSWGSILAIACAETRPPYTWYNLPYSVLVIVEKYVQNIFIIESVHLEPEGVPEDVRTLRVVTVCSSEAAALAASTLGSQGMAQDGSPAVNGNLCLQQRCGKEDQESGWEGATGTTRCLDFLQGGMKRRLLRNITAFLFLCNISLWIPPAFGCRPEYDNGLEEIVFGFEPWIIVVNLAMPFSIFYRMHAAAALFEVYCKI

mOtop1 I239A = mOtop1 I239A (Mus musculus, UniProt Q80VM9, I239A); experiment: patch-clamp, mOtop1 mutant; conditions: 10 μM; pH 5.5
mOtop1 I239A, sequence (Q80VM9 whole entry I239A): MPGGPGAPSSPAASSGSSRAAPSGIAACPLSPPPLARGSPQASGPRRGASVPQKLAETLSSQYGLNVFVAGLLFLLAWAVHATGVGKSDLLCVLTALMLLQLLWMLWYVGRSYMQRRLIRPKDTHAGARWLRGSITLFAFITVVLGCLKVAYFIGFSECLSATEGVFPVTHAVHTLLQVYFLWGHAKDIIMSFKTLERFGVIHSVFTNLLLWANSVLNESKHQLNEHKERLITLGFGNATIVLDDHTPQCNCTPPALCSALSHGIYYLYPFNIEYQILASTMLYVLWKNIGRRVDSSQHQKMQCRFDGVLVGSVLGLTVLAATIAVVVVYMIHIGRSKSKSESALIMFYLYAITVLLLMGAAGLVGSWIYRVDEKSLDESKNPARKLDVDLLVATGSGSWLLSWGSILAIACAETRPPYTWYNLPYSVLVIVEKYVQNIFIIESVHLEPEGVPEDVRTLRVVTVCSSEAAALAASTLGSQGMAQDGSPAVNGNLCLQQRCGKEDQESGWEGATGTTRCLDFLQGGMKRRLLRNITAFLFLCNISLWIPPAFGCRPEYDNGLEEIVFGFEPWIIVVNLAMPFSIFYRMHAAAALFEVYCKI
In short: (§1)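 Alanine-substituted mOtop1 mutants were co-transfected (2.5 μg channel plus 0.5 μg EGFP plasmid, Lipofectamine 2000) into PAC-knockout HEK293T cells. Whole-cell recording 16–24 h after seeding on PLL coverslips. Pipette (mM): 120 Cs-aspartate, 15 CsCl, 2 Mg-ATP, 5 EGTA, 2.4 CaCl2, 10 HEPES, pH 7.3. Bath (mM): 160 NMDG-Cl, 2 CaCl2, 10 MES, pH 5.5, with 10 μM test compound. Response compared with wild-type mOtop1.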

mOtop1 H246A = mOtop1 H246A (Mus musculus, UniProt Q80VM9, H246A); experiment: patch-clamp, mOtop1 mutant; conditions: 10 μM; pH 5.5
mOtop1 H246A, sequence (Q80VM9 whole entry H246A): as the sequence (Q80VM9 whole entry I239A) above, with A239I, H246A counted along it
In short: as §1

[2] = molecular target: T1, mouse Otop1 (mOtop1) channels; experiment: whole-cell patch-clamp, peak currents: current density and "on-cell" analysis; conditions: for effect on mOtop1 current density: 10 μM
mOtop1 D245A = mOtop1 D245A (Mus musculus, UniProt Q80VM9, D245A); experiment: patch-clamp, mOtop1 mutant; conditions: 10 μM; pH 5.5
mOtop1 D245A, sequence (Q80VM9 whole entry D245A): as the sequence (Q80VM9 whole entry I239A) above, with A239I, D245A counted along it
In short: as §1

mOtop1 R554N = mOtop1 R554N (Mus musculus, UniProt Q80VM9, R554N); experiment: patch-clamp, mOtop1 mutant; conditions: Fig 5G, H
mOtop1 R554N, sequence (Q80VM9 whole entry R554N): as the sequence (Q80VM9 whole entry I239A) above, with A239I, R554N counted along it

mOtop1 L243A = mOtop1 L243A (Mus musculus, UniProt Q80VM9, L243A); experiment: patch-clamp, mOtop1 mutant; conditions: 10 μM; pH 5.5
mOtop1 L243A, sequence (Q80VM9 whole entry L243A): as the sequence (Q80VM9 whole entry I239A) above, with A239I, L243A counted along it
In short: as §1

mOtop1 R554K = mOtop1 R554K (Mus musculus, UniProt Q80VM9, R554K); experiment: patch-clamp, mOtop1 mutant; conditions: Fig 5G, H
mOtop1 R554K, sequence (Q80VM9 whole entry R554K): as the sequence (Q80VM9 whole entry I239A) above, with A239I, R554K counted along it

mOtop1 T240A = mOtop1 T240A (Mus musculus, UniProt Q80VM9, T240A); experiment: patch-clamp, mOtop1 mutant; conditions: 10 μM; pH 5.5
mOtop1 T240A, sequence (Q80VM9 whole entry T240A): as the sequence (Q80VM9 whole entry I239A) above, with A239I, T240A counted along it
In short: as §1

mOtop1 E226A = mOtop1 E226A (Mus musculus, UniProt Q80VM9, E226A); experiment: patch-clamp, mOtop1 mutant; conditions: 10 μM; pH 5.5
mOtop1 E226A, sequence (Q80VM9 whole entry E226A): as the sequence (Q80VM9 whole entry I239A) above, with E226A, A239I counted along it
In short: as §1

mOtop1 T233A = mOtop1 T233A (Mus musculus, UniProt Q80VM9, T233A); experiment: patch-clamp, mOtop1 mutant; conditions: 10 μM; pH 5.5
mOtop1 T233A, sequence (Q80VM9 whole entry T233A): as the sequence (Q80VM9 whole entry I239A) above, with T233A, A239I counted along it
In short: as §1

[3] = molecular target: T1, mouse Otop1 (mOtop1) channels; experiment: reversal potential; conditions: 10 μM; pH 5.5; bath NMDG+, Na+, K+ or Cs+
mOtop1 R554H = mOtop1 R554H (Mus musculus, UniProt Q80VM9, R554H); experiment: patch-clamp, mOtop1 mutant; conditions: Fig 5G, H
mOtop1 R554H, sequence (Q80VM9 whole entry R554H): as the sequence (Q80VM9 whole entry I239A) above, with A239I, R554H counted along it

mOtop1 R554E = mOtop1 R554E (Mus musculus, UniProt Q80VM9, R554E); experiment: patch-clamp, mOtop1 mutant; conditions: Fig 5G, H
mOtop1 R554E, sequence (Q80VM9 whole entry R554E): as the sequence (Q80VM9 whole entry I239A) above, with A239I, R554E counted along it

[4] = molecular target: T1, mouse Otop1 (mOtop1) channels; conditions: 10 μM MFaN; pH 5.5
mOtop1 E229A = mOtop1 E229A (Mus musculus, UniProt Q80VM9, E229A); experiment: patch-clamp, mOtop1 mutant; conditions: 10 μM; pH 5.5
mOtop1 E229A, sequence (Q80VM9 whole entry E229A): as the sequence (Q80VM9 whole entry I239A) above, with E229A, A239I counted along it
In short: as §1

mOtop1 R554C = mOtop1 R554C (Mus musculus, UniProt Q80VM9, R554C); experiment: patch-clamp, mOtop1 mutant; conditions: Fig 5G, H
mOtop1 R554C, sequence (Q80VM9 whole entry R554C): as the sequence (Q80VM9 whole entry I239A) above, with A239I, R554C counted along it

mOtop1 I241A = mOtop1 I241A (Mus musculus, UniProt Q80VM9, I241A); experiment: patch-clamp, mOtop1 mutant; conditions: 10 μM; pH 5.5
mOtop1 I241A, sequence (Q80VM9 whole entry I241A): as the sequence (Q80VM9 whole entry I239A) above, with A239I, I241A counted along it
In short: as §1

effect on pH 8.5-evoked Otop1 currents (Otop1 channels): significantly enhanced
Structure (SMILES): CC(C)c1noc2ncc(C(=O)c3ccccc3O)cc12 [HIMOP, (2-hydroxyphenyl)-(3-propan-2-yl-5-isoxazolo[5,4-b]pyridinyl)methanone]

effect on the activation rate of mOtop1 channels [1]: had no effect | response of mutant to MFaN compared to wild-type mOtop1 (mOtop1 I239A): markedly reduced | response of mutant to MFaN compared to wild-type mOtop1 (mOtop1 H246A): significantly enhanced | EC50 [2]: 9.2 ± 0.6 µM | effect on mOtop1 current density ([2]; pH 5.5, Fig 4A): significantly increased | effect on mOtop1 current density ([2]; pHs ranging from 4.5 to 6.0): significantly increased | response of mutant to MFaN compared to wild-type mOtop1 (mOtop1 D245A): significantly enhanced | effect of mutation on MFaN's potentiation effect vs WT mOtop1 (mOtop1 R554N): eliminated | response of mutant to MFaN compared to wild-type mOtop1 (mOtop1 L243A): significantly enhanced | effect of mutation on MFaN's potentiation effect vs WT mOtop1 (mOtop1 R554K): did not affect | response of mutant to MFaN compared to wild-type mOtop1 (mOtop1 T240A): markedly reduced | response of mutant to MFaN compared to wild-type mOtop1 (mOtop1 E226A): markedly reduced | response of mutant to MFaN compared to wild-type mOtop1 (mOtop1 T233A): markedly reduced | effect on Vrev of the mOtop1 channel [3]: did not change | effect of mutation on MFaN's potentiation effect vs WT mOtop1 (mOtop1 R554H): reduced | effect of mutation on MFaN's potentiation effect vs WT mOtop1 (mOtop1 R554E): eliminated | effect on inhibition of mOtop1 by Zn2+ [4]: without affecting | response of mutant to MFaN compared to wild-type mOtop1 (mOtop1 E229A): significantly enhanced | effect of mutation on MFaN's potentiation effect vs WT mOtop1 (mOtop1 R554C): eliminated | response of mutant to MFaN compared to wild-type mOtop1 (mOtop1 I241A): markedly reduced
Structure (SMILES): Cc1ccc(C(=O)Nc2ccc3ccccc3c2)o1 [MFaN, 5-methyl-N-2-naphthyl-2-furamide]
